Screening data as filed in PubChem.
These entries were drawn from the full list.
INS-1E rescue = INS-1E beta cell protection from cytokine death. INS-1E cytokine-induced death, ATP luminescence, 48 h; normalised: neutral wells 0, positive control 100. protection from cytokine-induced ATP loss, % at 10 µM. 20,000 tested, 0.1% active;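 active means mean replicate protection from cytokine-induced ATP loss at least 50% and at least 75% of replicates each reaching 50%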
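Material: INS-1E rat cells; Quantity: 8000 cells/well; Buffer or medium: phenol-red-free RPMI with 5% fetal bovine serum; Probe or stimulus: cytokine cocktail of IFN-γ, TNF-α and IL-1β; Compound dosing: single test concentration per compound, delivered by pin transfer; Incubation: 48 h co-treatment, 10 min post-lysis read; Signal: CellTiter-Glo luminescence.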
A1 apoptosis 2 = compounds inhibiting A1, read as caspase activation; 24,000 tested, under 10 active; AID 2465; MEF A1-2A-BIM cells, caspase-Glo luminescence, 3 h; percent of clofoctol response, DMSO zero; caspase activation, % (concentration not given with the values); in the data active means caspase activation above about 5.9%
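Material: A1-2A-BIM-expressing MEF cells. Buffer or medium: RPMI-1640 plus 10% FBS. Incubation: cells settled overnight, compound exposure 3 h at 37 °C, 5% CO2. Signal: Caspase-Glo 3/7 luminescence, 1 h at room temperature.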
T cruzi intra = intracellular Trypanosoma cruzi inhibition. intracellular Trypanosoma cruzi in host cells, plate reader. activity score (inhibition), % at 5.01 µM. 22,000 tested, 4.9% active. AID 651903; in the data active means activity score above about 55%;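 further: parasites and compound incubated about four days before reading; 0% = median of neutral control wells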
An asterisk follows results filed as active.

What do the screens show for `C[C@@H]1CN([C@H](C)CO)C(=O)Cc2cc(NC(=O)Nc3ccc(F)cc3)ccc2O[C@H]1CN(C)Cc1ccc2c(c1)OCO2`?
INS-1E rescue: -2; A1 apoptosis 2: 0; T cruzi intra: 7

Results for C[C@@H]1CN([C@H](C)CO)C(=O)c2cccc(NC(=O)c3ccncc3)c2O[C@H]1CN(C)Cc1ccncc1 ?
INS-1E rescue: 4; A1 apoptosis 2: 1; T cruzi intra: -16

What do the screens show for `C[C@H]1CN([C@@H](C)CO)C(=O)Cc2cc(NS(=O)(=O)c3ccc(Cl)cc3)ccc2O[C@@H]1CN(C)CC1CCCCC1`?
INS-1E rescue: -12; A1 apoptosis 2: 0; T cruzi intra: 53

How did COc1ccc([C@@H]2C=C(C(=O)O)O[C@H](OCc3ccc(CO)cc3)C2)cc1 do in these assays?
A1 apoptosis 2: 0

What do the screens show for `C/C=C(C)\C=N\NC(=O)CCCCCCC(=O)Nc1ccccc1O`?
INS-1E rescue: 12; A1 apoptosis 2: 0; T cruzi intra: 1
